# An excerpt weighted towards active compounds, which were near 1.5% of everything screened.
# PP5 inh = PP5 (human) phosphatase inhibition. purified PP5c, OMFP substrate fluorescence. inhibition, % at 6.7 µM. hit rate 0.18% among 320,000. AID 1987;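 active = inhibition above the campaign's mean inhibition across all tested compounds plus 3 SD, cut at about 9.5% in these data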;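 note: 0% = DMSO only and 100% = 100 µM cantharidin control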
# RBBP9 inhibitor = human RBBP9 hydrolase inhibition | O75884 | recombinant RBBP9, FP-Rh probe fluorescence polarization | inhibition, % at 7.94 µM | hit rate 0.2% among 220,000 | AID 1515;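 active = inhibition above the campaign mean of all tested compounds plus 3 SD, cut at about 14% in these data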;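 note: plate controls were DMSO wells with RBBP9 for no effect and wells lacking RBBP9 protein for full effect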
# Target sequence (O75884 whole entry, looked up): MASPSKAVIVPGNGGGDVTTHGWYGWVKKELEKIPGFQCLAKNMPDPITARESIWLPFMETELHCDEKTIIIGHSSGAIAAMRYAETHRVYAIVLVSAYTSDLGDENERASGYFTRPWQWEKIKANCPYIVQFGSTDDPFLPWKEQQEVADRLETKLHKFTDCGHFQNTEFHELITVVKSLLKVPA
#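 System: RBBP9 protein / Buffer or medium: Tris/NaCl buffer pH 8.0 with 0.1% Pluronic / Probe or stimulus: Serine-hydrolase probe FP-Rh, 375 nM pre-mixing / Dosing: 7.94 µM single dose, 0.794% DMSO / Times: enzyme-compound preincubation 30 min, then probe labeling 45 min, 25 °C / Technique: fluorescence polarization (mP), excitation 525 nm, emission 598 nm / Replication: singlicate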
# PKD1 kinase inh = PKD1 (human) kinase inhibition; Q15139; PKD1 kinase fluorescence polarization assay; inhibition, % (no concentration beside the values); hit rate 0.056% among 200,000; in the data active = inhibition above about 50%
# PP1 counter = PP1-alpha (human) inhibition in PP5 counter-screen. P62136. hit rate 0.9% among 320,000. inhibition, % at 6.7 µM. purified PP1alpha, OMFP fluorescence;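 active = inhibition above the mean inhibition of all tested compounds plus 3 SD, computed separately for each screening campaign, cut at about 15% in these data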
# Target sequence (P62136 whole entry, looked up): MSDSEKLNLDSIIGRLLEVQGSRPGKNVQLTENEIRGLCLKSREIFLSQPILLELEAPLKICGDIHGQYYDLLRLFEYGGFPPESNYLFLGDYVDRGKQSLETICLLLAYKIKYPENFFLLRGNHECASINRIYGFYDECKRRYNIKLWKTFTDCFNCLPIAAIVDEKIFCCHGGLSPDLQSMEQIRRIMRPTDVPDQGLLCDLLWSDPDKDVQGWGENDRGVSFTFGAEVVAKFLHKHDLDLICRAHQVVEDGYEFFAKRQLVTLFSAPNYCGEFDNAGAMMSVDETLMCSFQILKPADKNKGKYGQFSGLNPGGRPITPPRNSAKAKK
# p97 ATPase inh = blocks human p97 ATPase activity; P55072; recombinant p97 ATPase, Kinase-Glo ATP luminescence, 3 h; inhibition, % at 8 µM; hit rate 0.42% among 220,000; AID 1481; in the data active = inhibition above about 15%;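 note: 0% = DMSO vehicle and 100% = wells lacking enzyme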
# Hsp70 activator = Hsp70 transcriptional activation, primary screen; hit rate 0.04% among 200,000; HeLa Hsp70 promoter luciferase reporter, luminescence; scaled: vehicle 0, proteasome-inhibitor control 100%; activation, % at 10 µM;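 active = activation above the mean across all tested compounds plus 3 SD, cutoff set per campaign, cut at about 5.5% in these data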;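 note: 100% = MG132 at 30 µM as the positive control and 0% = DMSO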
# PP5 inh confirm = PP5 (human) inhibition, confirmation; shares compounds with PP5 inh; AID 2331; Purified PP5, fluorogenic phosphatase substrate, fluorescence; hit rate 22% among 460; inhibition, % at 6.7 µM; in the data active = inhibition above about 9.5%
# PP1 inh counter = inhibits human PP1 phosphatase in PP5 counter-screen; shares compounds with PP5 inh; PP1 enzyme, fluorescent phosphatase substrate; inhibition, % at 6.7 µM; hit rate 4% among 460; AID 2355; in the data active = inhibition above about 16%
# Numbers without * were called inactive; x = no result given.
SMILES,PP5 inh,RBBP9 inhibitor,PKD1 kinase inh,PP1 counter,p97 ATPase inh,Hsp70 activator,PP5 inh confirm,PP1 inh counter
COc1ccc(-c2cc(-c3c(O)c(OC)c4occc4c3OC)[nH]n2)cc1,11*,2,-1,-3,1,0,1,2
CC(C)(C)OC(=O)NCCCC[C@H](NC(=O)c1[nH]cnc1C(=O)Nc1ccccc1)C(=O)OC(C)(C)C,11*,x,x,7,x,x,8,8
COc1cc(/C=C/C(=O)Nc2cc(C(F)(F)F)ccc2Cl)cc(OC)c1OC,9.9*,-15,11,5,-7,0,4,3
Cn1c(N2CCCC2)nc2c1c(=O)n(Cc1ccc(F)cc1)c(=O)n2C,4,-5,-2,0,6,0,x,x
COC(=O)CCC(=O)OC1(C)C(=O)C=C2C=C(C3CC3)N(CCc3ccccn3)C=C2C1=O (stereo unspecified),11*,x,x,2,x,x,42*,19*
Cc1ccc(S(=O)(=O)/N=C2\C=C(Nc3cccc(C(=O)O)c3)C(=O)c3ccccc32)c(C)c1,9.8*,x,x,6,x,x,36*,9
COC(=O)CCC(=O)OC1(C)C(=O)C=C2C=C(C3CC3)N(CCCCO)C=C2C1=O (stereo unspecified),14*,x,x,7,x,x,34*,2
O=C(Nc1ccc(C2CCCCC2)cc1)C1CCN(c2ncccn2)CC1,10*,x,x,-3,x,x,-4,-3
CCOC(=O)c1[nH]c2ccc(OC)cc2c1NC(=O)CCN1CCC(C)CC1,-3,-5,-3,-7,-4,0,x,x
CCCCCOC(=O)Cn1c(=O)oc2ccccc21,4,-11,-4,8,-7,0,x,x
CC(C)NC(=O)NC(=O)CSc1nncs1,-1,1,-2,-3,8,0,x,x
COC(=O)CCC(=O)OC1(C)C(=O)C=C2C=C(C3CC3)N(CCCOC(C)C)C=C2C1=O (stereo unspecified),10*,x,x,5,x,x,35*,11
COCCCNC(=O)c1cc2cc(Br)ccc2oc1=O,-2,-10,2,-4,1,-1,x,x
Nc1nn2c(C(F)(F)F)cc(=O)[nH]c2c1N=Nc1cccc(F)c1,4,-4,1,11,-4,0,x,x
COc1ccc(O)c(/C=N/NC(=S)Nc2cccc(S(=O)(=O)N(C)C)c2)c1,12*,-8,-2,2,-1,0,0,0
Nc1ccc(C(=O)O)cc1,2,x,x,-5,x,x,x,x
CCn1nnnc1NCc1ccc(OCc2ccc(F)cc2Cl)c(OC)c1,1,3,4,7,-4,0,x,x
COc1ccccc1NC(=O)C1C2C=CC(O2)C1C(=O)O (stereo unspecified),15*,-9,2,3,4,-1,3,7
O=C(COc1cccnc1[N+](=O)[O-])c1ccc(Cl)s1,11*,11,x,8,8,x,-4,2
Cc1ccc(S(=O)(=O)/N=C2/C=C(Sc3ncn[nH]3)C(=O)c3ccccc32)c(C)c1,13*,3,16,3,8,0,36*,15
O=C(CSc1nc(O)cc(=O)n1-c1ccccc1)NCc1ccccc1,3,-4,0,3,-6,-1,x,x
O=C(N/C(=C\c1ccc(Br)cc1)c1nc2ccccc2[nH]1)c1ccco1,-1,2,-5,2,3,0,x,x
O=S(=O)(c1ccc(Cl)cc1)N1CCN=C1SCc1ccc(Cl)c(Cl)c1,1,-6,-3,-1,-2,0,x,x
COC(=O)CCC(=O)OC1(C)C(=O)C=C2C=C(C3CC3)N(c3ccccc3)C=C2C1=O (stereo unspecified),11*,x,x,-1,x,x,30*,10
CCC(=O)Nc1cccc(-n2nnnc2SCC(=O)c2ccc(C)c(C)c2)c1,13*,-10,-14,0,5,0,2,1
SMILES,PP5 inh,RBBP9 inhibitor,PKD1 kinase inh,PP1 counter,p97 ATPase inh,Hsp70 activator,PP5 inh confirm,PP1 inh counter
c1ccc(C2[C@H]3CN(Cc4cccnc4)[C@H](c4ccccc4)C34CC2(c2ccccc2)C4)cc1 (stereo partly specified),0,x,x,14,x,x,x,x
O=C(Nc1ccc(OCC(F)(F)C(F)F)c(C(F)(F)F)c1)c1ccccc1O,11*,-19,-3,2,5,0,6,5
Cc1ccc(S(=O)(=O)/N=C2/C=C(Sc3ncn[nH]3)C(=O)c3ccccc32)cc1,13*,1,-10,4,23*,0,23*,24*
CC(C)C[C@H](NC(=O)c1[nH]cnc1C(=O)Nc1ccccc1)C(=O)OC(C)(C)C,9.8*,x,x,7,x,x,7,6
Clc1ccc(OCCn2ccnc2)cc1Cl,10*,x,x,2,x,x,-2,-3
COc1cc(NCC(=O)Nc2cccc(S(=O)(=O)N3CCCCC3)c2)cc(OC)c1OC,4,x,x,9,x,x,x,x
Cc1ccc(Nc2nc(/N=C/NO)n[nH]2)cc1C,11*,5,-2,2,-1,0,-4,-4
CC(C)(C)c1ccc(Cn2nnc3c(=O)[nH]c(C4CCCN(C(=O)Cc5cccs5)C4)nc32)cc1 (stereo unspecified),4,-3,2,14,2,0,x,x
COC(=O)c1[nH]c(C)c(/C(O)=C2\C(=O)C(=O)N(CCN3CCOCC3)C2c2ccccc2OC)c1C (stereo unspecified),11*,-4,-1,2,3,0,1,0
Cc1ccc(C(=O)NC(C)c2ccccc2)o1 (stereo unspecified),11*,4,1,-6,-3,0,-4,-2
CCOC(=O)Cn1c(COc2ccccc2OC)[n+](C)c2ccccc21,1,x,x,-8,x,x,x,x
CN(C)Cc1c(O)ccc2c(=O)c(-c3ccc(Cl)cc3)coc12,1,x,x,0,x,x,x,x
Cc1cccc(NC(=O)C2C3C=CC(O3)C2C(=O)O)c1 (stereo unspecified),9.8*,x,x,-1,x,x,-1,4
C=CC1=C2C=C(C3CC3)N(CCCN(CC)CC)C=C2C(=O)C(C)(OC(=O)c2ccco2)C1=O (stereo unspecified),4,x,x,-3,x,x,x,x
CC(C)C[C@H](NC(=O)c1[nH]cnc1C(=O)N[C@@H](C)C(=O)OC(C)(C)C)C(=O)OC(C)(C)C,11*,x,x,10,x,x,7,8
COc1ccc(CC(=O)Nc2ccc(OC)nc2)cc1,0,1,2,-2,6,0,x,x
COc1ccc(C(=O)N2CCCC(C(=O)N3CCN(c4ccccc4)CC3)C2)cc1 (stereo unspecified),-1,1,x,2,4,x,x,x
Cc1ccc(NC(=O)C2C3C=CC(O3)C2C(=O)O)cc1C (stereo unspecified),23*,x,x,2,x,x,4,23*
